Assay results from ChEMBL document CHEMBL1154440, “Design and synthesis of 2-(2,6-dibromophenyl)-3-heteroaryl-1,3-thiazolidin-4-ones as anti-HIV agents” (Eur J Med Chem, 2008).
Activity calls are given as the source filed them. The calls are words filed in the database; no cut-off is given here.

Columns and labels:
[1] = system: Human immunodeficiency virus 1; experiment: Antiviral activity against HIV1 3B replication in human MT4 cells assessed as inhibition of virus-induced cytopathic effect after 5 days by tetrazolium-based colorimetric assay; format: functional, organism-based; conditions: Human immunodeficiency virus 1, 3B, MT4, 120 h
[2] = Cytotoxicity against human MT4 cells by MTT assay; format: cell-based
Procedure, shortened: (§1)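 CC50 was measured in parallel with the antiviral assays. It is the compound concentration that reduced by 50% the number of viable cells in mock-infected MT-4 or CEM cultures.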

[3] = Selectivity index, ratio of CC50 for human MT4 cells to EC50 for HIV1 3B; format: toxicity, cell-based; conditions: read-out: Ratio CC50/EC50
Procedure, shortened: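 Selectivity index is CC50/EC50. CC50 comes from the viable-cell count in mock-infected MT-4 cells.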

[4] = molecular target: Human immunodeficiency virus type 1 reverse transcriptase (Human immunodeficiency virus 1) (UniProt Q72547); experiment: Inhibition of HIV1 reverse transcriptase at 100 ug/ml after 1 hr by microtiter plate ELISA
Procedure, shortened: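 Nonradioactive kit ELISA. HIV-1 RT, template/primer and biotin- and DIG-labelled dNTPs were incubated in lysis buffer with or without inhibitor for 1 h at 37 °C. Product was captured on streptavidin and detected with anti-DIG-peroxidase and ABTS substrate. Absorbance at 405 nm is proportional to RT activity.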

[5] = system: Human immunodeficiency virus 2; experiment: Antiviral activity against HIV2 ROD replication in human MT4 cells assessed as inhibition of virus-induced cytopathic effect at subtoxic concentration after 5 days by tetrazolium-based colorimetric assay; format: functional, organism-based
[6] = system: Human immunodeficiency virus 2; experiment: Antiviral activity against HIV2 ROD replication in human CEM cells assessed as inhibition of virus-induced syncytium formation at subtoxic concentration after 4 days; conditions: CCRF-CEM
[7] = Cytotoxicity against human CEM cells by MTT assay; format: cell-based; conditions: CEM cells (CCRF-CEM); procedure, shortened: as §1
[8] = Selectivity index, ratio of CC50 for human CEM cells to EC50 for HIV1 3B; format: toxicity, cell-based, CCRF-CEM; conditions: read-out: Ratio CC50/EC50
[9] = system: Human immunodeficiency virus 1; experiment: Antiviral activity against HIV1 3B replication in human CEM cells assessed as inhibition of virus-induced syncytium formation after 4 days; conditions: Human immunodeficiency virus 1, 3B, CCRF-CEM, 96 h

Cc1cc(-c2ccccc2)nc(N2C(=O)CSC2c2c(Br)cccc2Br)n1 (centres undefined)
EC50 [1]: > 8.65 µM
CC50 [2]: 184 µM
selectivity ratio [3]: < 21
inhibition [4]: 17.8%
Activity [5]: inactive
Activity [6]: inactive

Cc1cc(C(F)(F)F)nc(N2C(=O)CSC2c2c(Br)cccc2Br)n1 (centres undefined)
EC50 [1]: 0.32 µM
CC50 [2]: 32.6 µM
selectivity ratio [3]: 99
inhibition [4]: 85.4%
CC50 [7]: 59.3 µM
selectivity ratio [8]: 161
Activity [5]: inactive
EC50 [9]: 0.36 µM
Activity [6]: inactive

O=C1CSC(c2c(Br)cccc2Br)N1c1nccs1 (centres undefined)
EC50 [1]: 0.5 µM
CC50 [2]: 109 µM
selectivity ratio [3]: 218
inhibition [4]: 69.5%
CC50 [7]: 109 µM
selectivity ratio [8]: 194
Activity [5]: inactive
EC50 [9]: 0.56 µM
Activity [6]: inactive

O=C1CSC(c2c(Br)cccc2Br)N1Cc1ccco1 (centres undefined)
EC50 [1]: 0.21 µM
CC50 [2]: 36.4 µM
selectivity ratio [3]: 171
inhibition [4]: 99%
CC50 [7]: 36.6 µM
selectivity ratio [8]: 200
Activity [5]: inactive
EC50 [9]: 0.18 µM
Activity [6]: inactive

Cc1ccnc2c1NC(=O)c1cccnc1N2C1CC1 [NEVIRAPINE]
EC50 [1]: 0.05 µM
CC50 [2]: > 50 µM
selectivity ratio [3]: > 1000
CC50 [7]: > 4 µM
selectivity ratio [8]: > 370
Activity [5]: inactive
EC50 [9]: 0.01 µM
Activity [6]: inactive

Cc1cc(N2C(=O)CSC2c2c(Br)cccc2Br)nc(C)n1 (centres undefined)
EC50 [1]: 5.21 µM
CC50 [2]: 33.4 µM
selectivity ratio [3]: 6
inhibition [4]: 66.4%
CC50 [7]: 33.5 µM
selectivity ratio [8]: 7
Activity [5]: inactive
EC50 [9]: 4.67 µM
Activity [6]: inactive

Fc1cccc(F)c1C1SCc2nc3ccccc3n21 (centres undefined) [THIAZOLOBENZIMIDAZOLE]
selectivity ratio [3]: 54.5
selectivity ratio [8]: 45
Activity [5]: inactive
Activity [6]: inactive

Clc1cccc(Cl)c1C1SCc2nc3ccccc3n21 (centres undefined)
selectivity ratio [3]: 16
Activity [5]: inactive
Activity [6]: inactive

O=C1CSC(c2c(Br)cccc2Br)N1Cc1cccs1 (centres undefined)
EC50 [1]: 0.58 µM
CC50 [2]: 34.6 µM
selectivity ratio [3]: 59
inhibition [4]: 84.3%
CC50 [7]: 35.6 µM
selectivity ratio [8]: 59
Activity [5]: inactive
EC50 [9]: 0.6 µM
Activity [6]: inactive

Cc1nc(N2C(=O)CSC2c2c(Br)cccc2Br)ccc1Br (centres undefined)
EC50 [1]: 1.03 µM
CC50 [2]: 98 µM
selectivity ratio [3]: 96
inhibition [4]: 61.4%
CC50 [7]: 98 µM
selectivity ratio [8]: 53
Activity [5]: inactive
EC50 [9]: 1.83 µM
Activity [6]: inactive

Cc1nc(N2C(=O)CSC2c2c(Br)cccc2Br)nc(C)c1C (centres undefined)
EC50 [1]: 0.06 µM
CC50 [2]: 227 µM
selectivity ratio [3]: 3720
inhibition [4]: 100%
CC50 [7]: > 273 µM
selectivity ratio [8]: > 5020
Activity [5]: inactive
EC50 [9]: 0.06 µM
Activity [6]: inactive

Cc1ccnc(N2C(=O)CSC2c2c(Br)cccc2Br)n1 (centres undefined)
EC50 [1]: 0.04 µM
CC50 [2]: 33.9 µM
selectivity ratio [3]: 757
inhibition [4]: 100%
CC50 [7]: 36.3 µM
selectivity ratio [8]: 930
Activity [5]: inactive
EC50 [9]: 0.04 µM
Activity [6]: inactive

Cc1cc(C)nc(N2C(=O)CSC2c2c(Br)cccc2Br)n1 (centres undefined)
inhibition [4]: 100%

O=C1CSC(c2c(Br)cccc2Br)N1c1ncccn1 (centres undefined)
EC50 [1]: 0.24 µM
CC50 [2]: 172 µM
selectivity ratio [3]: 687
inhibition [4]: 100%
CC50 [7]: 179 µM
selectivity ratio [8]: 769
Activity [5]: inactive
EC50 [9]: 0.23 µM
Activity [6]: inactive

O=C1CSC(c2c(Br)cccc2Br)N1c1ccccn1 (centres undefined)
EC50 [1]: 0.22 µM
CC50 [2]: 13.1 µM
selectivity ratio [3]: 60
inhibition [4]: 85.2%
CC50 [7]: 17.1 µM
selectivity ratio [8]: 66
Activity [5]: inactive
EC50 [9]: 0.27 µM
Activity [6]: inactive

O=C1CSC(c2c(Br)cccc2Br)N1Cc1ccccn1 (centres undefined)
EC50 [1]: 0.84 µM
CC50 [2]: 174 µM
selectivity ratio [3]: 209
inhibition [4]: 97.6%
CC50 [7]: 117 µM
selectivity ratio [8]: 283
Activity [5]: inactive
EC50 [9]: 0.63 µM
Activity [6]: inactive

O=C1CSC(c2c(Br)cccc2Br)N1c1cccc(C(F)(F)F)n1 (centres undefined)
EC50 [1]: 4.56 µM
CC50 [2]: 30 µM
selectivity ratio [3]: 7
inhibition [4]: 23.9%
CC50 [7]: 29.8 µM
selectivity ratio [8]: 8
Activity [5]: inactive
EC50 [9]: 3.96 µM
Activity [6]: inactive

Cc1cccc(N2C(=O)CSC2c2c(Br)cccc2Br)n1 (centres undefined)
EC50 [1]: 0.09 µM
CC50 [2]: 233 µM
selectivity ratio [3]: 2660
inhibition [4]: 79.5%
CC50 [7]: 233 µM
selectivity ratio [8]: 2950
Activity [5]: inactive
EC50 [9]: 0.08 µM
Activity [6]: inactive
